In ChEMBL document CHEMBL1817650, “Fragment-based drug design and drug repositioning using multiple ligand simultaneous docking (MLSD): identifying celecoxib and template compounds as novel inhibitors of signal transducer and activator of transcription 3 (STAT3)” (J Med Chem, 2011) one finds inhibition and IC50 data, which are given here for 3 molecules.

Active and inactive are the calls of the source. The rule behind the calls is not given here.

The IC50 is the concentration at which inhibition is half-maximal.

The target in test [1] is Signal transducer and activator of transcription 3 (Homo sapiens) (UniProt P40763). As to the kind of experiment: Inhibition of IL-6-induced STAT3 phosphorylation in human PANC1 cells at 25 to 50 µM pretreated 2 hrs prior to IL-6 challenge measured after 30 mins. The class given is cell-based. As to conditions: PANC-1. Put shortly:
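PANC-1 cells were serum-starved for 24 h, then pretreated with 25 or 50 μM compound for 2 h. They were then stimulated with IL-6 at 50 ng/ml for 30 min, and STAT3 phosphorylation was assessed.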

For test [2], the system named is HCT-116. Description: Anticancer activity against human HCT116 cells after 72 hrs by MTT assay. The class given is functional, cell-based. As to conditions: HCT-116, 72 h. Put shortly:
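HCT-116 cells, 3,000 per well, given escalating concentrations (5–160 μM or 1–75 μM depending on compound) in triplicate with 10% FBS. Incubation was 72 h at 37°C, then MTT viability read-out at 595 nm absorbance. IC50 was derived by curve fitting.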
On the technique in general: Formazan colour is commonly taken as a measure of viable cells.

In test [3] the test system is HCT-116. As to the kind of experiment: Inhibition of STAT3 protein expression in COX2-negative human HCT116 cells at 10 to 50 uM after 24 hrs by Western blot analysis. (In western blotting, separated proteins are transferred to a membrane and probed.)
The target in test [4] is Signal transducer and activator of transcription 3 (Homo sapiens) (UniProt P40763). Description: Inhibition of STAT3 SH2 domain phosphorylation at Tyr705 in COX2-negative human HCT116 cells after 24 hrs by Western blot analysis. As to conditions: HCT-116.
Sequence of Signal transducer and activator of transcription 3 (Homo sapiens) (P40763 whole entry, the tested form may be a part): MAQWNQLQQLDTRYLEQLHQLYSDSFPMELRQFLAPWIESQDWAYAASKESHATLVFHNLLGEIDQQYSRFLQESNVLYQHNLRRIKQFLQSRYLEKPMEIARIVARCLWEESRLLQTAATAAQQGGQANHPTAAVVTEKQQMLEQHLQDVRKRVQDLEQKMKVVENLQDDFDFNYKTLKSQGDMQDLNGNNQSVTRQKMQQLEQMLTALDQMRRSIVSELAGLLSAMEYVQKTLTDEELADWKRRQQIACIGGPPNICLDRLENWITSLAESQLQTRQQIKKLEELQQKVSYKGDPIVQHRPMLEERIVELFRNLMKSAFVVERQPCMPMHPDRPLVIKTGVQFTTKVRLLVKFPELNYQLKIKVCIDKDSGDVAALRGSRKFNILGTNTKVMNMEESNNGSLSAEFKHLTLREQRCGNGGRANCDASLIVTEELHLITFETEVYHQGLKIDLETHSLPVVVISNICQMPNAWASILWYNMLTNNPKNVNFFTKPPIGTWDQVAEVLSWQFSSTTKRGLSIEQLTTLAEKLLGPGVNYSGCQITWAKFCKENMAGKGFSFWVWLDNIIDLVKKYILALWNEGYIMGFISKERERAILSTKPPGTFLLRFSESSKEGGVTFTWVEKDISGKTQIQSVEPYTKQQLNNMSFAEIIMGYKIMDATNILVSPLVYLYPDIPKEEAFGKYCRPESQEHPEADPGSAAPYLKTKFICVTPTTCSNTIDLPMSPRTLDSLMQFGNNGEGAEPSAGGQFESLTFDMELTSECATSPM
Test [5] deals with Signal transducer and activator of transcription 1 (Homo sapiens) (UniProt P42224). As to the kind of experiment: Inhibition of interferon gamma induced STAT1 phosphorylation in human PANC1 cells at […] pretreated 2 hrs prior to interferon-gamma challenge measured after 30. As to conditions: PANC-1.
Sequence of Signal transducer and activator of transcription 1 (Homo sapiens) (P42224 whole entry, looked up): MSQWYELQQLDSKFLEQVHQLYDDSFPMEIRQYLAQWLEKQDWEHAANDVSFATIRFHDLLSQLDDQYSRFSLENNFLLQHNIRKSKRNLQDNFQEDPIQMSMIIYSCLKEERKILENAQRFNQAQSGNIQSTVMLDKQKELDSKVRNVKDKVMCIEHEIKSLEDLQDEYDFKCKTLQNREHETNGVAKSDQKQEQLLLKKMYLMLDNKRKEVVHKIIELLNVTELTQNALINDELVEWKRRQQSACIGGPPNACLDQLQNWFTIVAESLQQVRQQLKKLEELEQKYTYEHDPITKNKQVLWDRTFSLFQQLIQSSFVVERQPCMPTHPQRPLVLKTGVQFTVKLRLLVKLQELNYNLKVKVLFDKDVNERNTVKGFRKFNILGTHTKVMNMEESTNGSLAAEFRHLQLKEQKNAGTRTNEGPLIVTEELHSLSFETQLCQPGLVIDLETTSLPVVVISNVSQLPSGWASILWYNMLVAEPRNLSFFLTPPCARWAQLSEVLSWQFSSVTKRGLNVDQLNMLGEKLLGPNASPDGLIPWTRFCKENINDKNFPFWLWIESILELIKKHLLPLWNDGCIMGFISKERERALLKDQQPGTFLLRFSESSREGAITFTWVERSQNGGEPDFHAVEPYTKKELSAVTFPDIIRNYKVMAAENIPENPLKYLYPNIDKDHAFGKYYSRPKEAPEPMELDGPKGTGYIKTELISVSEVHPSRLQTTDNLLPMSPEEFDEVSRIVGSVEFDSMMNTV

As to `Cc1ccc(-c2cc(C(F)(F)F)nn2-c2ccc(S(N)(=O)=O)cc2)cc1` [CELECOXIB], in test [1], the inhibition entry was “Active”. The molecule further registered an IC50 in the test with HCT-116 [2] of 43.3 µM. In addition, the inhibition result (in the test on HCT-116 [3]; in test [5]) was “inactive” in each case. In addition, the inhibition result in test [4] was “Dose-dependent effect”.

The molecule `NS(=O)(=O)c1ccc(-n2nc(C(=O)NN3CCCCC3)cc2-c2ccc(-c3ccccc3)cc2)cc1` gave an IC50 in the test on HCT-116 [2] of 10.1 µM. For the same molecule, the inhibition result with HCT-116 [3] was “inactive”. In addition, the inhibition result in test [4] is “Dose-dependent effect”.

Molecule `Cc1ccc(Cc2cc(-c3ccc(Br)cc3)n(-c3ccc(S(N)(=O)=O)cc3)n2)cc1` displayed an IC50 in the test on HCT-116 [2] of 9.7 µM. For the same molecule, the inhibition entry in the test with HCT-116 [3] was “inactive”. Besides, the inhibition entry in test [4] is “Dose-dependent effect”.
